Laboratory results from ChEMBL document CHEMBL1140697, “Synthesis and evaluation in monkey of two sensitive 11C-labeled aryloxyanilide ligands for imaging brain peripheral benzodiazepine receptors in vivo” (J Med Chem, 2008).

What was measured:
[1] = biological target: Translocator protein (Rattus norvegicus, UniProt P16257); test: Binding affinity to PBR in Sprague-Dawley rat mitochondrial tissue
[2] = biological target: Translocator protein (Homo sapiens, UniProt P30536); test: Binding affinity to PBR in human mitochondrial tissue
Sequence of Translocator protein (Homo sapiens, UniProt P30536) (P30536 whole entry): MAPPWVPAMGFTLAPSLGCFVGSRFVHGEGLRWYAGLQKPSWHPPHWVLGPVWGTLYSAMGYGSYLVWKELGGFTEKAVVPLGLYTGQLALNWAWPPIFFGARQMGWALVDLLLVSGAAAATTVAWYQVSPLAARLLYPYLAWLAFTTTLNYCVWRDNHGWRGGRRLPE

[3] = Binding affinity to PBR in rhesus monkey mitochondrial tissue; set-up: species or system Macaca mulatta
In short: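 Mitochondrial fractions (rat, rhesus monkey or human) were incubated with [³H]PK 11195 (0.38 nM final) and eight test-ligand concentrations for 2 h at 4 °C. Samples were filtered on PEI-presoaked GF/B filters, washed with ice-cold buffer and counted. Nonspecific binding was taken at the top inhibitor level (0.1–0.3 µM). Triplicate curves were run in two independent experiments. IC₅₀ was converted to K_i by Cheng–Prusoff, using K_D from homologous PK 11195 displacement.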

[4] = biological target: Muscarinic acetylcholine receptor M5 (Homo sapiens) (UniProt P08912); test: Binding affinity to muscarinic receptor M5 receptor at 10 uM; details: tested as the 11C-labelled form
In short: (§1)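 Run through the NIMH Psychoactive Drug Screening Program (PDSP) broad receptor screen. The test ligand was used at 10 µM, and the read-out was percent displacement of the reference radioligand from each site.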

[5] = biological target: 5-hydroxytryptamine receptor 1B (Homo sapiens) (UniProt P28222); test: Binding affinity to 5HT1B at 10 uM; details: tested as the 11C-labelled form; in short: as §1
[6] = biological target: Beta-1 adrenergic receptor (Homo sapiens) (UniProt P08588); test: Binding affinity to adrenergic […] at 10 uM; details: tested as the 11C-labelled form; in short: as §1
[7] = biological target: Histamine H3 receptor (Homo sapiens) (UniProt Q9Y5N1); test: Binding affinity to histamine H3 receptor at 10 uM; details: tested as the 11C-labelled form; in short: as §1
Sequence of Histamine H3 receptor (Homo sapiens) (Q9Y5N1 whole entry): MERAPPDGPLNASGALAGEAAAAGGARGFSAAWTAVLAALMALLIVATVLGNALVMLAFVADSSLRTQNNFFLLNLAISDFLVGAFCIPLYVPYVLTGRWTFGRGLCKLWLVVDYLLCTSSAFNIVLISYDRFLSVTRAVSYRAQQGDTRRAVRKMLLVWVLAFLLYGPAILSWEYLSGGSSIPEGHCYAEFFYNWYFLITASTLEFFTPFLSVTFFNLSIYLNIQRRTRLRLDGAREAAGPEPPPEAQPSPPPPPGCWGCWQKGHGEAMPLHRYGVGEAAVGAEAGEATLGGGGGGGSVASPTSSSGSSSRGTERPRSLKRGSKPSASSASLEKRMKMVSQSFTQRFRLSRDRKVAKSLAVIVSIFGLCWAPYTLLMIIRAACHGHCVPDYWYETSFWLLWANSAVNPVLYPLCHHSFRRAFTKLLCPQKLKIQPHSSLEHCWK

[8] = biological target: Beta-3 adrenergic receptor (Homo sapiens) (UniProt P13945); test: Binding affinity to adrenergic beta-3 at 10 uM; details: tested as the 11C-labelled form; in short: as §1
Sequence of Beta-3 adrenergic receptor (Homo sapiens) (P13945 whole entry, looked up): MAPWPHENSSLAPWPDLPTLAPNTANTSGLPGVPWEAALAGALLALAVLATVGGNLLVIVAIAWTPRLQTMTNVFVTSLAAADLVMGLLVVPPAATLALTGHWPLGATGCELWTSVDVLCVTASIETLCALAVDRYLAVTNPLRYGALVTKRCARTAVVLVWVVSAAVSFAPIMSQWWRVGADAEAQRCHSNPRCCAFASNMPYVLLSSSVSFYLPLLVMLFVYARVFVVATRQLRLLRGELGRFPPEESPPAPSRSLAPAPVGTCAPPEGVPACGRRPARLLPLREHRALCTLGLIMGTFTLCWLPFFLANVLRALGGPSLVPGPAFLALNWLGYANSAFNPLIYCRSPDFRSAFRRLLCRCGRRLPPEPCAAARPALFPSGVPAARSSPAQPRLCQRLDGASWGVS

[9] = biological target: Histamine H2 receptor (Homo sapiens) (UniProt P25021); test: Binding affinity to histamine H2 receptor at 10 uM; details: tested as the 11C-labelled form; in short: as §1
Sequence of Histamine H2 receptor (Homo sapiens) (P25021 whole entry): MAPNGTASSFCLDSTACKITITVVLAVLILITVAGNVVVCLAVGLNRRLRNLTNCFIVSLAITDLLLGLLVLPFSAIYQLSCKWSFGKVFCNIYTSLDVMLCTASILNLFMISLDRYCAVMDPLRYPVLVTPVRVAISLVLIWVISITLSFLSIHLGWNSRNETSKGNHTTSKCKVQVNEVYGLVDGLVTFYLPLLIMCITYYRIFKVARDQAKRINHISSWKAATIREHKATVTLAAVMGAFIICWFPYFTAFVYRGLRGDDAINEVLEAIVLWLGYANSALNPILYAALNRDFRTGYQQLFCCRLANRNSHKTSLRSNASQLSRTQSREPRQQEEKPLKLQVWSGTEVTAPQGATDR

[10] = biological target: Muscarinic acetylcholine receptor M2 (Homo sapiens) (UniProt P08172); test: Binding affinity to muscarinic receptor M2 receptor at 10 uM; details: tested as the 11C-labelled form; in short: as §1
Sequence of Muscarinic acetylcholine receptor M2 (Homo sapiens) (P08172 whole entry): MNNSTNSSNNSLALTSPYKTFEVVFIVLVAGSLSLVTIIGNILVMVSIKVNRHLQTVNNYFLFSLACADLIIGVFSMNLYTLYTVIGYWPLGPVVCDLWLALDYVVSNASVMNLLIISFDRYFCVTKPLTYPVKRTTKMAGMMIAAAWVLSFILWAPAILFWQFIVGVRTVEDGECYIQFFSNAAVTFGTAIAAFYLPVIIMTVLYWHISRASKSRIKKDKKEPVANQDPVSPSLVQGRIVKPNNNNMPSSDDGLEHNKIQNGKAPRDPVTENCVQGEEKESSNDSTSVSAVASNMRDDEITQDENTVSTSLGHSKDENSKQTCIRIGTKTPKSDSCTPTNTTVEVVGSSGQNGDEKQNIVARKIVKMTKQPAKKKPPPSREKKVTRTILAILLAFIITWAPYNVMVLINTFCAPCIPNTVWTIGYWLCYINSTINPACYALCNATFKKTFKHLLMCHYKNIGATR

[11] = biological target: Alpha-1A adrenergic receptor (Homo sapiens) (UniProt P35348); test: Binding affinity to adrenergic alpha-1A at 10 uM; details: tested as the 11C-labelled form; in short: as §1
[12] = biological target: Alpha-1B adrenergic receptor (Homo sapiens) (UniProt P35368); test: Binding affinity to adrenergic alpha-1B at 10 uM; details: tested as the 11C-labelled form; in short: as §1
[13] = biological target: Sodium-dependent noradrenaline transporter (Homo sapiens) (UniProt P23975); test: Binding affinity to NET receptor at 10 uM; details: tested as the 11C-labelled form; in short: as §1
[14] = biological target: Histamine H1 receptor (Homo sapiens) (UniProt P35367); test: Binding affinity to histamine H1 receptor at 10 uM; details: tested as the 11C-labelled form; in short: as §1
[15] = biological target: Sodium-dependent serotonin transporter (Homo sapiens) (UniProt P31645); test: Binding affinity to SERT receptor at 10 uM; details: tested as the 11C-labelled form; in short: as §1
Sequence of Sodium-dependent serotonin transporter (Homo sapiens) (P31645 whole entry, looked up): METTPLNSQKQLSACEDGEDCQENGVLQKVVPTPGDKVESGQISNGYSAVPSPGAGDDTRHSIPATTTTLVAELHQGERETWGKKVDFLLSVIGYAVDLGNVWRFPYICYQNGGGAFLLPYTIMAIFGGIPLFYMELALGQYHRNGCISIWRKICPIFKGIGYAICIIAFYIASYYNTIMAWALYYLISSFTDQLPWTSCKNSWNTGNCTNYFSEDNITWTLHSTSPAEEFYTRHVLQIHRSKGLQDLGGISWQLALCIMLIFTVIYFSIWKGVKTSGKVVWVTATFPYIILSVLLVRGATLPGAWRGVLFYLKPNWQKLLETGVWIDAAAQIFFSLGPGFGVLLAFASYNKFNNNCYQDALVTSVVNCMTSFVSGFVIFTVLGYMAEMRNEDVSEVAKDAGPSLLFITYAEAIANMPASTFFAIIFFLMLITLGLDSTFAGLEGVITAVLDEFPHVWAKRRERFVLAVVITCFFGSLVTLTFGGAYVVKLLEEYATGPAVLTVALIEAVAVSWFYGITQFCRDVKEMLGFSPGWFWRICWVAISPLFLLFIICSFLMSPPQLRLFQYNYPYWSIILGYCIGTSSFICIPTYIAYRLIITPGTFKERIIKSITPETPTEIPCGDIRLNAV

[16] = biological target: D(2) dopamine receptor (Homo sapiens) (UniProt P14416); test: Binding affinity to dopamine receptor D2 at 10 uM; details: tested as the 11C-labelled form; in short: as §1
Sequence of D(2) dopamine receptor (Homo sapiens) (P14416 whole entry): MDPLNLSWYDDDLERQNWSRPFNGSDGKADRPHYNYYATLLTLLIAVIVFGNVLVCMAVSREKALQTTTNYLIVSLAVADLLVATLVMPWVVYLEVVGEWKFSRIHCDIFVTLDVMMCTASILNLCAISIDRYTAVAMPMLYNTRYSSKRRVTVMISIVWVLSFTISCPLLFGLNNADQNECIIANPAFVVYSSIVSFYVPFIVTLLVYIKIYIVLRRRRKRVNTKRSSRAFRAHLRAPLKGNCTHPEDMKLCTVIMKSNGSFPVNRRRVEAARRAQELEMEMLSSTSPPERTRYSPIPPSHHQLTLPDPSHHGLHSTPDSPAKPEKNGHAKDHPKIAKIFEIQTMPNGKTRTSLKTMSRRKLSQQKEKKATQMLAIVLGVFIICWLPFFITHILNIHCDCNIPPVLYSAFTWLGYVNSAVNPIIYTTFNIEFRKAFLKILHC

[17] = biological target: 5-hydroxytryptamine receptor 2A (Homo sapiens) (UniProt P28223); test: Binding affinity to 5HT2A at 10 uM; details: tested as the 11C-labelled form; in short: as §1
[18] = biological target: 5-hydroxytryptamine receptor 2B (Homo sapiens) (UniProt P41595); test: Binding affinity to 5HT2B at 10 uM; details: tested as the 11C-labelled form; in short: as §1
[19] = biological target: Beta-2 adrenergic receptor (Homo sapiens) (UniProt P07550); test: Binding affinity to adrenergic beta-2 at 10 uM; details: tested as the 11C-labelled form; in short: as §1
Sequence of Beta-2 adrenergic receptor (Homo sapiens) (P07550 whole entry, looked up): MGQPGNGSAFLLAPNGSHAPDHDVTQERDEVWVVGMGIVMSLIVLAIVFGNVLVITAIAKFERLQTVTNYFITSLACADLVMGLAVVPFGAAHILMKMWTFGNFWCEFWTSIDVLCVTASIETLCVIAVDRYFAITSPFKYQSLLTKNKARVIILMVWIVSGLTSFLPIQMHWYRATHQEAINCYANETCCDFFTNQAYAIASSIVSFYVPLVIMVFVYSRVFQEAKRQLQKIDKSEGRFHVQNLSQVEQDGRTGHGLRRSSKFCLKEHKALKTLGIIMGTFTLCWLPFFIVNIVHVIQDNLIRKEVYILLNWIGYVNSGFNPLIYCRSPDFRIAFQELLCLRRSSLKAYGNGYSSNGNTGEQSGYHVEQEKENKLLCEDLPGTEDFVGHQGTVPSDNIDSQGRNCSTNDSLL

[20] = biological target: 5-hydroxytryptamine receptor 1E (Homo sapiens) (UniProt P28566); test: Binding affinity to 5HT1E at 10 uM; details: tested as the 11C-labelled form; in short: as §1
[21] = biological target: 5-hydroxytryptamine receptor 1D (Homo sapiens) (UniProt P28221); test: Binding affinity to 5HT1D at 10 uM; details: tested as the 11C-labelled form; in short: as §1
[22] = biological target: Sodium-dependent dopamine transporter (Homo sapiens) (UniProt Q01959); test: Binding affinity to DAT receptor at 10 uM; details: tested as the 11C-labelled form; in short: as §1
[23] = biological target: Alpha-2A adrenergic receptor (Homo sapiens) (UniProt P08913); test: Binding affinity to adrenergic alpha-2A at 10 uM; details: tested as the 11C-labelled form; in short: as §1
[24] = biological target: D(3) dopamine receptor (Homo sapiens) (UniProt P35462); test: Binding affinity to dopamine receptor D3 at 10 uM; details: tested as the 11C-labelled form; in short: as §1
[25] = biological target: 5-hydroxytryptamine receptor 1A (Homo sapiens) (UniProt P08908); test: Binding affinity to 5HT1A at 10 uM; details: tested as the 11C-labelled form; in short: as §1
Sequence of 5-hydroxytryptamine receptor 1A (Homo sapiens) (P08908 whole entry): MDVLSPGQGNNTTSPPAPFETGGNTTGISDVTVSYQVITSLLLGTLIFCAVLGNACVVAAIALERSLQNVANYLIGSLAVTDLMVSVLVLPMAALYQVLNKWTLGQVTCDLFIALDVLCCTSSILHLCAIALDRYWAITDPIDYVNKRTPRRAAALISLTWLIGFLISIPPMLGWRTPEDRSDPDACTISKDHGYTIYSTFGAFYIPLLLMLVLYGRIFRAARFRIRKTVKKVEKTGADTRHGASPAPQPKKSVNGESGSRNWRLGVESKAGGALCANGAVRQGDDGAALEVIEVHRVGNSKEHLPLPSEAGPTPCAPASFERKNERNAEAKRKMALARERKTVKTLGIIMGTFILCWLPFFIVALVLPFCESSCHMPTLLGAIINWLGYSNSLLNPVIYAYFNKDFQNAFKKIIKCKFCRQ

[26] = biological target: D(1A) dopamine receptor (Homo sapiens) (UniProt P21728); test: Binding affinity to dopamine receptor D1 at 10 uM; details: tested as the 11C-labelled form; in short: as §1
[27] = biological target: 5-hydroxytryptamine receptor 2C (Homo sapiens) (UniProt P28335); test: Binding affinity to 5HT2C at 10 uM; details: tested as the 11C-labelled form; in short: as §1
Sequence of 5-hydroxytryptamine receptor 2C (Homo sapiens) (P28335 whole entry): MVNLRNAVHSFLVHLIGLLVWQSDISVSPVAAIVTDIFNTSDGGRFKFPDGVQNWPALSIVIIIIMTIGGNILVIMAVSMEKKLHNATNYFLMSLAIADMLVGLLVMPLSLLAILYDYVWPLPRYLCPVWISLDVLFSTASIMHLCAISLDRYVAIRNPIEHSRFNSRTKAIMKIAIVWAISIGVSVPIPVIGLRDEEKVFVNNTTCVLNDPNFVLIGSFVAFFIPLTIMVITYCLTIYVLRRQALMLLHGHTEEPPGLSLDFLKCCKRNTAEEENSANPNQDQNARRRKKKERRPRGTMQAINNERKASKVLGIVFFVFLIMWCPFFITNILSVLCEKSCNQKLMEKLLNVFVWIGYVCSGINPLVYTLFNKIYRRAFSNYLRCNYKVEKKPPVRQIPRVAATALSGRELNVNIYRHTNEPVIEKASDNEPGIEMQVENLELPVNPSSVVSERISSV

[28] = biological target: Histamine H4 receptor (Homo sapiens) (UniProt Q9H3N8); test: Binding affinity to histamine H4 receptor at 10 uM; details: tested as the 11C-labelled form; in short: as §1
[29] = biological target: 5-hydroxytryptamine receptor 6 (Homo sapiens) (UniProt P50406); test: Binding affinity to 5HT6 at 10 uM; details: tested as the 11C-labelled form; in short: as §1
[30] = biological target: 5-hydroxytryptamine receptor 5A (Homo sapiens) (UniProt P47898); test: Binding affinity to 5HT5A at 10 uM; details: tested as the 11C-labelled form; in short: as §1
[31] = biological target: 5-hydroxytryptamine receptor 7 (Homo sapiens) (UniProt P34969); test: Binding affinity to 5HT7 at 10 uM; details: tested as the 11C-labelled form; in short: as §1
[32] = biological target: 5-hydroxytryptamine receptor 3A (Homo sapiens) (UniProt P46098); test: Binding affinity to 5HT3 at 10 uM; details: tested as the 11C-labelled form; in short: as §1
[33] = biological target: D(4) dopamine receptor (Homo sapiens) (UniProt P21917); test: Binding affinity to dopamine receptor D4 at 10 uM; details: tested as the 11C-labelled form; in short: as §1
[34] = biological target: Alpha-2C adrenergic receptor (Homo sapiens) (UniProt P18825); test: Binding affinity to adrenergic alpha-2C at 10 uM; details: tested as the 11C-labelled form; in short: as §1
[35] = biological target: Alpha-2B adrenergic receptor (Homo sapiens) (UniProt P18089); test: Binding affinity to adrenergic alpha-2B at 10 uM; details: tested as the 11C-labelled form; in short: as §1
Sequence of Alpha-2B adrenergic receptor (Homo sapiens) (P18089 whole entry): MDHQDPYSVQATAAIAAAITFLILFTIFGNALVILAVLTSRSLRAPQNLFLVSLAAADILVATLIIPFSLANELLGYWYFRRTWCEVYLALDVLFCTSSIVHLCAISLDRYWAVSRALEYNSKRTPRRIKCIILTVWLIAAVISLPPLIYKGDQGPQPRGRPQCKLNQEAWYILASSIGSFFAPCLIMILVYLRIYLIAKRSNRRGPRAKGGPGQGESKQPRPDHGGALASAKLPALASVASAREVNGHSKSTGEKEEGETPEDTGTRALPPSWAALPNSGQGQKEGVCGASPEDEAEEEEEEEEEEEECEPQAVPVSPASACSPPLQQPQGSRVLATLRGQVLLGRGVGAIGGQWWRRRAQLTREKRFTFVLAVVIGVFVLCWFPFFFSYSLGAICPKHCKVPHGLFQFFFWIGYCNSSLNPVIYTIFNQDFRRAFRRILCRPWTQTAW

Sequence of Translocator protein (Rattus norvegicus, UniProt P16257) (P16257 whole entry, looked up): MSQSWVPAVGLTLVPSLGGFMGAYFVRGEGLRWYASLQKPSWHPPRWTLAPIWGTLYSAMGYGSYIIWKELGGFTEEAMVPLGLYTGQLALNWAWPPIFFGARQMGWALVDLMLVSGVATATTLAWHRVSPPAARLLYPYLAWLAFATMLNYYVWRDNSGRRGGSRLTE

Question: For `COc1ccc(O[11CH3])c(CN(C(C)=O)c2cc(F)ccc2Oc2ccccc2)c1`, which Ki [1] is on record?
Answer: The Ki was 0.0726 nM.

Question: What about the Ki [2] of the same molecule?
Answer: The Ki was 0.242 nM.

Question: And the Ki [3]?
Answer: The Ki was 0.23 nM.

Question: With `COc1ccccc1CN(C(C)=O)c1cnccc1Oc1ccccc1` as the molecule, how does the Activity [4] read?
Answer: The Activity was less than 50%.

Question: And the Activity [5]?
Answer: The Activity was less than 50%.

Question: And the Activity [6]?
Answer: Its Activity is less than 50%.

Question: What about the Activity [7] of the same molecule?
Answer: The Activity was less than 50%.

Question: And the Activity [8]?
Answer: The Activity was less than 50%.

Question: And the Activity [9]?
Answer: Its Activity is less than 50%.

Question: What about the Activity [10] of the same molecule?
Answer: Its Activity is less than 50%.

Question: And the Activity [11]?
Answer: Its Activity is less than 50%.

Question: What about the Activity [12] of the same molecule?
Answer: The Activity was less than 50%.

Question: And the Activity [13]?
Answer: The Activity was less than 50%.

Question: What about the Activity [14] of the same molecule?
Answer: The Activity was less than 50%.

Question: What about the Activity [15] of the same molecule?
Answer: The Activity was less than 50%.

Question: And the Activity [16]?
Answer: The Activity was less than 50%.

Question: What about the Activity [17] of the same molecule?
Answer: The Activity was less than 50%.

Question: What about the Activity [18] of the same molecule?
Answer: Its Activity is less than 50%.

Question: And the Activity [19]?
Answer: Its Activity is less than 50%.

Question: What about the Activity [20] of the same molecule?
Answer: The Activity was less than 50%.

Question: What about the Activity [21] of the same molecule?
Answer: The Activity was less than 50%.

Question: What about the Activity [22] of the same molecule?
Answer: The Activity was less than 50%.

Question: What about the Activity [23] of the same molecule?
Answer: Its Activity is less than 50%.

Question: And the Activity [24]?
Answer: Its Activity is less than 50%.

Question: What about the Activity [25] of the same molecule?
Answer: The Activity was less than 50%.

Question: What about the Activity [26] of the same molecule?
Answer: Its Activity is less than 50%.

Question: And the Activity [27]?
Answer: The Activity was less than 50%.

Question: What about the Activity [28] of the same molecule?
Answer: The Activity was less than 50%.

Question: And the Activity [29]?
Answer: The Activity was less than 50%.

Question: What about the Activity [30] of the same molecule?
Answer: Its Activity is less than 50%.

Question: And the Activity [31]?
Answer: The Activity was less than 50%.

Question: What about the Activity [32] of the same molecule?
Answer: Its Activity is less than 50%.

Question: What about the Activity [33] of the same molecule?
Answer: The Activity was less than 50%.

Question: And the Activity [34]?
Answer: The Activity was less than 50%.

Question: What about the Activity [35] of the same molecule?
Answer: The Activity was less than 50%.
